The record followed here is ChEMBL document CHEMBL1275585, “Combined antibacterial and anti-inflammatory activity of a cationic disubstituted dexamethasone-spermine conjugate” (Antimicrob Agents Chemother, 2010).

The test system of data set [1] is Staphylococcus aureus. As to the kind of experiment: Antibacterial activity against macrolide-lincosamide-streptogramin B-negative, beta-lactamase-positive, methicillin-susceptible Staphylococcus aureus isolate 4. In kind it is functional.
The test system of data set [2] is Staphylococcus aureus. As to the kind of experiment: Antibacterial activity against macrolide-lincosamide-streptogramin B-negative, beta-lactamase-positive, methicillin-susceptible Staphylococcus aureus isolate 5. In kind it is functional.
The test system of data set [3] is Staphylococcus aureus. As to the kind of experiment: Antibacterial activity against macrolide-lincosamide-streptogramin B-positive, beta-lactamase-positive, methicillin-resistant Staphylococcus aureus ATCC 43300. The format is functional. In outline:
(§1)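 MIC by broth dilution in Mueller-Hinton broth, inoculum 8 × 10^5 CFU/ml. Strains were typed for beta-lactamase with cefinase, for methicillin susceptibility by Etest, and for macrolide-lincosamide-streptogramin B by disc diffusion on MHA at 0.5 McFarland.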

The subject of data set [4] is Staphylococcus aureus. As to the kind of experiment: Antibacterial activity against macrolide-lincosamide-streptogramin B-negative, beta-lactamase-positive, methicillin-susceptible Staphylococcus aureus isolate 3. In kind it is functional.
In data set [5] the test system is Staphylococcus aureus. As to the kind of experiment: Antibacterial activity against macrolide-lincosamide-streptogramin B-negative, beta-lactamase-positive, methicillin-susceptible Staphylococcus aureus ATCC 29213. The format is functional.
Data set [6] concerns Staphylococcus aureus. As to the kind of experiment: Antibacterial activity against macrolide-lincosamide-streptogramin B-positive, beta-lactamase-positive, methicillin-resistant Staphylococcus aureus isolate 6. The format is functional. An outline of the steps:
as §1

Data set [7] concerns Staphylococcus aureus. As to the kind of experiment: Antibacterial activity against macrolide-lincosamide-streptogramin B-negative, beta-lactamase-positive, methicillin-susceptible Staphylococcus aureus ATCC 29213 in presence of clavulanic acid. In kind it is functional. An outline of the steps:
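Amoxicillin/clavulanic acid MIC against S. aureus measured alone and together with sublethal D2S concentrations.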

Data set [8] in a line: Cytotoxicity against human neutrophil assessed as effect on cell viability up to 20 uM after 12 hrs by microscopy. The format is cell-based. In outline: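 Freshly isolated human blood neutrophils incubated with D2S up to 20 µM for 12 h. Viability scored by manual trypan blue exclusion.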
Another data set deals with Pseudomonas aeruginosa. As to the kind of experiment: Bactericidal activity against kanamycin-resistant Pseudomonas aeruginosa PAO1 up to 50 uM after 1 hr by time-kill assay.

In brackets after ≈: the same amount, converted by molar mass. Activity calls are given as the source filed them. The calls are words filed in the database; no cut-off is given here.

By MIC is commonly meant the least concentration at which growth counts as inhibited. Consider `NCC[C@H](O)C(=O)N[C@@H]1C[C@H](N)[C@@H](O[C@H]2O[C@H](CN)[C@@H](O)[C@H](O)[C@H]2O)[C@H](O)[C@H]1O[C@H]1O[C@H](CO)[C@@H](O)[C@H](N)[C@H]1O` [AMIKACIN], for which the MIC in the data set on Staphylococcus aureus [1] was found to be 3.2 µg/mL (≈ 5.46 µM); against Staphylococcus aureus [2], 1.6 µg/mL (≈ 2.73 µM); in the data set with Staphylococcus aureus [3] it was 25 µg/mL (≈ 42.7 µM); against Staphylococcus aureus [4] it was 1.6 µg/mL (≈ 2.73 µM); with Staphylococcus aureus [5], 1.6 µg/mL (≈ 2.73 µM); in the data set on Staphylococcus aureus [6] it was 25 µg/mL (≈ 42.7 µM).
For the compound `CC1(C)S[C@@H]2[C@H](NC(=O)[C@H](N)c3ccc(O)cc3)C(=O)N2[C@H]1C(=O)O` [AMOXICILLIN], the MIC in the data set with Staphylococcus aureus [7] came to 0.4 µg/mL; in the data set with Staphylococcus aureus [1], 1.6 µg/mL (≈ 4.38 µM); with Staphylococcus aureus [2], 3.2 µg/mL (≈ 8.76 µM); against Staphylococcus aureus [3] it was 12.5 µg/mL (≈ 34.2 µM); in the data set with Staphylococcus aureus [4] it was 0.2 µg/mL (≈ 0.547 µM); in the data set on Staphylococcus aureus [6] it was 12.5 µg/mL (≈ 34.2 µM).
Turning to `C[C@@H]1C[C@H]2[C@@H]3CCC4=CC(=O)C=C[C@]4(C)[C@@]3(F)[C@@H](O)C[C@]2(C)[C@@]1(O)C(=O)CO` [DEXAMETHASONE], the Activity result in data set [8] is “Non-toxic”. In addition, the result in the data set on Pseudomonas aeruginosa was inactive.
Take `CC[C@H]1OC(=O)[C@H](C)[C@@H](O[C@H]2C[C@@](C)(OC)[C@@H](O)[C@H](C)O2)[C@H](C)[C@@H](O[C@@H]2O[C@H](C)C[C@H](N(C)C)[C@H]2O)[C@](C)(O)C[C@@H](C)C(=O)[C@H](C)[C@@H](O)[C@]1(C)O` [ERYTHROMYCIN]: the MIC against Staphylococcus aureus [1] was 0.4 µg/mL (≈ 0.545 µM); with Staphylococcus aureus [2], 0.2 µg/mL (≈ 0.273 µM); against Staphylococcus aureus [3] it was 400 µg/mL (≈ 545 µM); in the data set on Staphylococcus aureus [4] it was 0.2 µg/mL (≈ 0.273 µM); against Staphylococcus aureus [5], 0.4 µg/mL (≈ 0.545 µM); against Staphylococcus aureus [6], 400 µg/mL (≈ 545 µM).
As to `CN(C)[C@@H]1C(O)=C(C(N)=O)C(=O)[C@@]2(O)C(O)=C3C(=O)c4c(O)cccc4[C@@](C)(O)[C@H]3C[C@@H]12` [TETRACYCLINE], the minimal inhibitory concentration (MIC) was determined as 1.25 µg/mL (≈ 2.81 µM) with Staphylococcus aureus [1]; 40 µg/mL (≈ 90 µM) in the data set on Staphylococcus aureus [2]; 0.625 µg/mL (≈ 1.41 µM) in the data set with Staphylococcus aureus [3]; 1.25 µg/mL (≈ 2.81 µM) against Staphylococcus aureus [4]; 1.25 µg/mL (≈ 2.81 µM) in the data set with Staphylococcus aureus [5]; 20 µg/mL (≈ 45 µM) in the data set on Staphylococcus aureus [6].
